The target in the test is T1, Corticotropin-releasing factor receptor 1 (Homo sapiens, UniProt P34998).
T1 sequence (P34998 whole entry): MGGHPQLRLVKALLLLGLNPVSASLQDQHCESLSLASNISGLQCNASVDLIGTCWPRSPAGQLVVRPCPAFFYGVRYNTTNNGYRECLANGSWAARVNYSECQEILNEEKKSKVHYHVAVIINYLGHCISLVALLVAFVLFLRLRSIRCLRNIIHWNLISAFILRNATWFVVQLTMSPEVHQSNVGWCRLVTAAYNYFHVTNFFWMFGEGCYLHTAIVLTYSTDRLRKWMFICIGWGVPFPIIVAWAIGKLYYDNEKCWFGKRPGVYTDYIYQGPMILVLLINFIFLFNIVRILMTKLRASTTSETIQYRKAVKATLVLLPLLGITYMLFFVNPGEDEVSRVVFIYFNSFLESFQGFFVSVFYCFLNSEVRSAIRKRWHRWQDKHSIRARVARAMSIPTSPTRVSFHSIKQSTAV
In words: Binding affinity at human CRF1 receptor (CRFR1) on HeLA cell membranes. It counts as cell-based. In outline: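 Membranes from HeLa cells transfected with a plasmid encoding human CRFR1, precoupled to WGA scintillation proximity beads. Bead-bound radioactivity counted by scintillation. Ki reported; curves from three determinations, each in duplicate.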

Bridge positions count the residues as written; N and C are the ends. Square brackets hold non-standard residues; d marks the D form. Peptide text beside a SMILES is read from it. ξ: configuration not given here. Cha = N[C@@H](CC1CCCCC1)C(=O)O; ξR = N=C(N)NCCCC(N)C(=O)O; Nle = CCCC[C@H](N)C(=O)O

For orientation: Ki means a dissociation constant, usually derived from enzyme kinetics or from competition with a known ligand. Lower therefore signals tighter binding.

In turn, `CCCC[C@H](NC(=O)[C@H](CC(C)C)NC(=O)[C@H](CCCCN)NC(=O)[C@H](CCCN=C(N)N)NC(=O)[C@H](CC(N)=O)NC(=O)[C@@H]1CCCCNC(=O)CC[C@H](NC(C)=O)C(=O)N[C@H](C)C(=O)N[C@@H](Cc2ccccc2)C(=O)N1)C(=O)N[C@@H](CCC(=O)O)C(=O)N[C@H](C(=O)N[C@H](C(N)=O)[C@@H](C)CC)[C@@H](C)CC` returned a Ki (hela) of more than 1000 nM.
Take `CCCC[C@H](NC(=O)[C@H](CC(C)C)NC(=O)[C@H](CCCCN)NC(=O)[C@H](CCCN=C(N)N)NC(=O)[C@H](CC(=O)O)NC(=O)[C@@H]1CCCCNC(=O)CC[C@H](NC(C)=O)C(=O)N[C@@H](C)C(=O)N[C@@H](Cc2c[nH]cn2)C(=O)N1)C(=O)N[C@@H](CCC(=O)O)C(=O)N[C@H](C(=O)N[C@H](C(N)=O)[C@@H](C)CC)[C@@H](C)CC` (Ac-EAHKDRKL[Nle]EII-NH2; lactam 1-4): the Ki was more than 1000 nM.
The molecule `CCCC[C@H](NC(=O)[C@H](CC(C)C)NC(=O)[C@H](CCCCN)NC(=O)[C@H](CCCNC(=N)N)NC(=O)[C@H](CC(C)C)NC(=O)[C@@H]1CCCCNC(=O)CC[C@H](NC(C)=O)C(=O)N[C@@H](C)C(=O)N[C@@H](CC(C)C)C(=O)N1)C(=O)N[C@@H](CCC(=O)O)C(=O)N[C@H](C(=O)N[C@H](C(N)=O)[C@@H](C)CC)[C@@H](C)CC` (Ac-EALKLRKL[Nle]EII-NH2; lactam 1-4) registered an inhibition constant Ki (hela) of 48.9 nM.
On the same count and under the same terms, the figure for `CCCC[C@H](NC(=O)[C@H](CC(C)C)NC(=O)[C@H](CCCCN)NC(=O)C(CCCN=C(N)N)NC(=O)[C@H](CC(N)=O)NC(=O)[C@@H]1CCCCNC(=O)CC[C@H](NC(C)=O)C(=O)N[C@@H](C)C(=O)N[C@@H](CCCCN)C(=O)N1)C(=O)N[C@@H](CCC(=O)O)C(=O)N[C@H](C(=O)N[C@H](C(N)=O)[C@@H](C)CC)[C@@H](C)CC` (some centres undefined) (Ac-EAKKN[ξR]KL[Nle]EII-NH2; lactam 1-4) is 44.8 nM.
The same measure, in the same setting: under `CC[C@H](C)[C@H](NC(=O)[C@@H](NC(=O)[C@H](CC(=O)O)NC(=O)[C@H](CC1CCCCC1)NC(=O)[C@H](CC(C)C)NC(=O)[C@H](CCCCN)NC(=O)[C@H](CCCNC(=N)N)NC(=O)[C@H](CC(N)=O)NC(=O)[C@@H]1CCCCNC(=O)CC[C@H](NC(C)=O)C(=O)N[C@@H](C)C(=O)N[C@@H](CCC(=O)O)C(=O)N1)[C@@H](C)CC)C(N)=O` (Ac-EAEKNRKL[Cha]DII-NH2; lactam 1-4) stands 5.5 nM.
Take `CCCC[C@H](NC(=O)[C@H](CC(C)C)NC(=O)[C@H](CCCCN)NC(=O)[C@H](CCCN=C(N)N)NC(=O)[C@H](CCC(N)=O)NC(=O)[C@@H]1CCCCNC(=O)CC[C@H](NC(C)=O)C(=O)N[C@@H](C)C(=O)N[C@@H](Cc2c[nH]cn2)C(=O)N1)C(=O)N[C@@H](CCC(=O)O)C(=O)N[C@H](C(=O)N[C@H](C(N)=O)[C@@H](C)CC)[C@@H](C)CC` (Ac-EAHKQRKL[Nle]EII-NH2; lactam 1-4): the Ki was more than 1000 nM.
With `CC[C@H](C)[C@H](NC(=O)[C@@H](NC(=O)[C@H](CC(=O)O)NC(=O)[C@H](CC1CCCCC1)NC(=O)[C@H](CC(C)C)NC(=O)[C@H](CCCCN)NC(=O)[C@H](CCCNC(=N)N)NC(=O)[C@H](CC(C)C)NC(=O)[C@@H]1CCCCNC(=O)CC[C@H](NC(C)=O)C(=O)N[C@H](C)C(=O)N[C@@H](CCC(=O)O)C(=O)N1)[C@@H](C)CC)C(N)=O`, the Ki (hela) was 3.1 nM.
`CCCC[C@H](NC(=O)[C@H](CC(C)C)NC(=O)[C@H](CCCCN)NC(=O)[C@H](CCCN=C(N)N)NC(=O)[C@H](CC(N)=O)NC(=O)[C@@H]1CCCCNC(=O)CC[C@H](NC(C)=O)C(=O)N[C@@H](CC(=O)O)C(=O)N[C@@H](Cc2c[nH]cn2)C(=O)N1)C(=O)N[C@@H](CCC(=O)O)C(=O)N[C@H](C(=O)N[C@H](C(N)=O)[C@@H](C)CC)[C@@H](C)CC` (Ac-EDHKNRKL[Nle]EII-NH2; lactam 1-4) came in with a Ki of more than 1000 nM.
Same read-out and setting: the figure for `CCCC[C@H](NC(=O)[C@H](CC(C)C)NC(=O)[C@H](CCCCN)NC(=O)[C@H](CCCN=C(N)N)NC(=O)[C@H](CC(C)C)NC(=O)[C@@H]1CCCCNC(=O)CC[C@H](NC(C)=O)C(=O)N[C@@H](C)C(=O)N[C@@H](Cc2c[nH]cn2)C(=O)N1)C(=O)N[C@@H](CCC(=O)O)C(=O)N[C@H](C(=O)N[C@H](C(N)=O)[C@@H](C)CC)[C@@H](C)CC` (Ac-EAHKLRKL[Nle]EII-NH2; lactam 1-4) is more than 1000 nM.
